ChEMBL document CHEMBL1134286, “Novel erythromycin derivatives with aryl groups tethered to the C-6 position are potent protein synthesis inhibitors and active against multidrug-resistant respiratory pathogens” (J Med Chem, 2001)
≈ marks a conversion by molar mass, not a printed value.

Tests used:
Staphylococcus aureus [1] = assay: Minimum inhibitory concentration against Staphylococcus aureus ATCC 6538PEry-S; type: functional; conditions: ATCC 6538P
Summary of the method: (§1)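 MICs were determined by agar dilution following National Committee for Clinical Laboratory Standards recommendations. Values are in µg/mL.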

[2] = Minimum inhibitory concentration against Streptococcus pneumoniae 5737 MLSB; type: functional; summary of the method: as §1
Streptococcus pneumoniae [3] = assay: Minimum inhibitory concentration against Streptococcus pneumoniae 5649 efflux; type: functional; summary of the method: as §1
Streptococcus pneumoniae [4] = assay: Minimum inhibitory concentration against Streptococcus pneumoniae 6303 (erythromycin susceptible strain); type: functional; summary of the method: as §1
Mus musculus [5] = organism: Mus musculus; assay: Mouse protection tests for effective dose against Streptococcus pneumoniae 6303 ((erythromycin susceptible strain)) infected mice; type: functional
[6] = Minimum inhibitory concentration against Haemophilus influenzae DILL Amp-R; type: functional; summary of the method: as §1
Staphylococcus aureus [7] = assay: Minimum inhibitory concentration against Staphylococcus aureus A 5177 MLSB-i; type: functional; summary of the method: as §1
Staphylococcus aureus [8] = assay: Minimum inhibitory concentration against Staphylococcus aureus 10649 (erythromycin susceptible strain); type: functional; summary of the method: as §1
Streptococcus pneumoniae [9] = assay: Minimum inhibitory concentration against Streptococcus pneumoniae ATCC 6303 Ery-S; type: functional; summary of the method: as §1
Mus musculus [10] = organism: Mus musculus; assay: Mouse protection tests for effective dose against Staphylococcus aureus 10649 ((erythromycin susceptible strain)) infected mice; type: functional
[11] = Minimum inhibitory concentration against Streptococcus pyogenes EES 61 Ery-S; type: functional; summary of the method: as §1
[12] = Minimum inhibitory concentration against Streptococcus pyogenes PIU2548 efflux; type: functional; summary of the method: as §1
Staphylococcus aureus [13] = assay: Minimum inhibitory concentration against Staphylococcus aureus A 5278 MLSB-c; type: functional; summary of the method: as §1
[14] = Minimum inhibitory concentration against Streptococcus pyogenes 930MLSB; type: functional; summary of the method: as §1
Streptococcus pneumoniae [15] = assay: Cell free inhibiting activity against erythromycin-susceptible strain Streptococcus pneumoniae 5635 (Wild type ribosomes for transcription/translation assay); type: functional
Summary of the method: (§2)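 Cell-free coupled transcription/translation assay using bacterial ribosome S-30 extracts. Wild-type ribosomes were isolated from the erythromycin-susceptible strain S. pneumoniae 5635. Inhibition is reported as IC50 (µM).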

Streptococcus pneumoniae [16] = assay: Cell free inhibiting activity against MLSB-resistant strain Streptococcus pneumoniae 1813 (methylated ribosomes for transcription/translation assay)
Streptococcus pneumoniae [17] = assay: Cell free inhibiting activity against erythromycin-susceptible strain Streptococcus pneumoniae 5635 (Wild type ribosomes for transcription/translation assay)
[18] = Minimum inhibitory concentration againstH. influenzae DILL Amp-R; type: functional; conditions: Haemophilus influenzae
Summary of the method: (§3)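 Whole-cell MIC determined by agar dilution following National Committee for Clinical Laboratory Standards recommendations; values expressed in µg/mL.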

Mus musculus [19] = organism: Mus musculus; assay: Effective dose against Streptococcus pneumoniae 6303 (erythromycin susceptible strain); type: functional
Streptococcus pneumoniae [20] = assay: Cell free inhibiting activity against Streptococcus pneumoniae 5635(Wild type ribosomes for transcription/translation assay); type: functional; summary of the method: as §2
Streptococcus pneumoniae [21] = assay: Cell free inhibiting activity against Streptococcus pneumoniae 1813 (methylated ribosomes for transcription/translation assay); type: functional
Staphylococcus aureus [22] = assay: Minimum against Staphylococcus aureus 10649 (erythromycin susceptible strain); type: functional; summary of the method: as §1
Streptococcus pneumoniae [23] = assay: Minimum against Streptococcus pneumoniae 6303 (erythromycin susceptible strain); type: functional; summary of the method: as §3
Streptococcus pneumoniae [24] = assay: Cell free inhibiting activity against MLSB-resistant strain Streptococcus pneumoniae 1813 (methylated ribosomes for transcription/translation assay); remark: listed apart in the source

SMILES	MIC (Staphylococcus aureus [1]) [µg/mL]	MIC [2] [µg/mL]	MIC (Streptococcus pneumoniae [3]) [µg/mL]	MIC (Streptococcus pneumoniae [4]) [µg/mL]	ED50 (Mus musculus [5]) [mg/kg]	MIC [6] [µg/mL]	MIC (Staphylococcus aureus [7]) [µg/mL]	MIC (Staphylococcus aureus [8]) [µg/mL]	MIC (Streptococcus pneumoniae [9]) [µg/mL]	ED50 (Mus musculus [10]) [mg/kg]	MIC [11] [µg/mL]	MIC [12] [µg/mL]	MIC (Staphylococcus aureus [13]) [µg/mL]	MIC [14] [µg/mL]	IC50 (Streptococcus pneumoniae [15]) [nM]	IC50 (Streptococcus pneumoniae [16]) [nM]	also measured
CC[C@H]1OC(=O)[C@H](C)C(=O)[C@H](C)[C@@H](O[C@@H]2O[C@H](C)C[C@H](N(C)C)[C@H]2O)[C@](C)(OCCCc2cnc3ccccc3c2)C[C@@H](C)C(=O)[C@H](C)[C@H]2NC(=O)O[C@@]21C	0.1 (≈ 0.13 µM)	8 (≈ 10.4 µM)	0.25 (≈ 0.326 µM)	0.015 (≈ 0.0195 µM)	33	2 (≈ 2.6 µM)	0.1 (≈ 0.13 µM)	0.1 (≈ 0.13 µM)	0.015 (≈ 0.0195 µM)	27.1	0.004 (≈ 0.00521 µM)	0.25 (≈ 0.326 µM)	> 100	4 (≈ 5.21 µM)			
C=CCO[C@]1(C)C[C@@H](C)C(=O)[C@H](C)[C@H]2NC(=O)O[C@]2(C)[C@@H](CC)OC(=O)[C@H](C)C(=O)[C@H](C)[C@H]1O[C@@H]1O[C@H](C)C[C@H](N(C)C)[C@H]1O	0.78 (≈ 1.22 µM)	> 64	0.25 (≈ 0.391 µM)			64 (≈ 100 µM)	1.56 (≈ 2.44 µM)		0.5 (≈ 0.783 µM)		0.25 (≈ 0.391 µM)	1 (≈ 1.57 µM)	> 100	> 64	350	> 500000	
CC[C@H]1OC(=O)[C@H](C)C(=O)[C@H](C)[C@@H](O[C@@H]2O[C@H](C)C[C@H](N(C)C)[C@H]2O)[C@](C)(OC/C=C/c2cnc3cccnc3c2)C[C@@H](C)C(=O)[C@H](C)[C@H]2NC(=O)O[C@@]21C	0.05 (≈ 0.0652 µM)	0.25 (≈ 0.326 µM)	1 (≈ 1.3 µM)	0.015 (≈ 0.0196 µM)	17.3	2 (≈ 2.61 µM)	0.05 (≈ 0.0652 µM)	0.05 (≈ 0.0652 µM)	0.015 (≈ 0.0196 µM)	12.5	0.03 (≈ 0.0391 µM)	0.5 (≈ 0.652 µM)	> 100	2 (≈ 2.61 µM)		25000	IC50 (Streptococcus pneumoniae [17]): 100 nM
CC[C@H]1OC(=O)[C@H](C)C(=O)[C@H](C)[C@@H](O[C@@H]2O[C@H](C)C[C@H](N(C)C)[C@H]2O)[C@](C)(OC/C=C/c2cnc3ccsc3c2)C[C@@H](C)C(=O)[C@H](C)[C@H]2NC(=O)O[C@@]21C	0.05 (≈ 0.0648 µM)	0.5 (≈ 0.648 µM)	0.25 (≈ 0.324 µM)	0.004 (≈ 0.00518 µM)		2 (≈ 2.59 µM)	0.05 (≈ 0.0648 µM)	0.05 (≈ 0.0648 µM)	0.004 (≈ 0.00518 µM)	> 50	0.008 (≈ 0.0104 µM)	0.25 (≈ 0.324 µM)	> 100	1 (≈ 1.3 µM)	70	150000	
C=CCO[C@]1(C)C[C@@H](C)C(=O)[C@H](C)[C@@H](O)[C@](C)(O)[C@@H](CC)OC(=O)[C@H](C)[C@@H](O[C@H]2C[C@@](C)(OC)[C@@H](O)[C@H](C)O2)[C@H](C)[C@H]1O[C@@H]1O[C@H](C)C[C@H](N(C)C)[C@H]1O	0.78 (≈ 1.01 µM)						12.5 (≈ 16.1 µM)					64 (≈ 82.7 µM)	> 100	> 128	150	> 500000	MIC [18]: 32 µg/mL (≈ 41.3 µM)
CC[C@H]1OC(=O)[C@H](C)C(=O)[C@H](C)[C@@H](O[C@@H]2O[C@H](C)C[C@H](N(C)C)[C@H]2O)[C@](C)(OC/C=C/c2cnc3ccccc3c2)C[C@@H](C)C(=O)[C@H](C)[C@@H](O)[C@]1(C)O	0.2 (≈ 0.27 µM)	16 (≈ 21.6 µM)	0.25 (≈ 0.337 µM)	0.03 (≈ 0.0405 µM)	> 40	16 (≈ 21.6 µM)	0.2 (≈ 0.27 µM)	0.2 (≈ 0.27 µM)	0.03 (≈ 0.0405 µM)	27.2	0.2 (≈ 0.27 µM)	0.1 (≈ 0.135 µM)	> 100	100 (≈ 135 µM)			
CC[C@H]1OC(=O)[C@H](C)C(=O)[C@H](C)[C@@H](O[C@@H]2O[C@H](C)C[C@H](N(C)C)[C@H]2O)[C@](C)(OC/C=C/c2ccccc2)C[C@@H](C)C(=O)[C@H](C)[C@H]2NC(=O)O[C@@]21C	0.1 (≈ 0.14 µM)	64 (≈ 89.5 µM)	0.25 (≈ 0.35 µM)	0.03 (≈ 0.042 µM)	> 40	4 (≈ 5.6 µM)	0.1 (≈ 0.14 µM)	0.1 (≈ 0.14 µM)	0.03 (≈ 0.042 µM)	30.2	0.03 (≈ 0.042 µM)	0.25 (≈ 0.35 µM)	> 100	64 (≈ 89.5 µM)			
CC[C@H]1OC(=O)[C@H](C)C(=O)[C@H](C)[C@@H](O[C@@H]2O[C@H](C)C[C@H](N(C)C)[C@H]2O)[C@](C)(OC/C=C/c2ccc3nccnc3c2)C[C@@H](C)C(=O)[C@H](C)[C@H]2NC(=O)O[C@@]21C	0.1 (≈ 0.13 µM)	0.25 (≈ 0.326 µM)	0.5 (≈ 0.652 µM)	0.015 (≈ 0.0196 µM)	33.1	2 (≈ 2.61 µM)	0.1 (≈ 0.13 µM)	0.1 (≈ 0.13 µM)	0.015 (≈ 0.0196 µM)	< 6.25	0.03 (≈ 0.0391 µM)	0.25 (≈ 0.326 µM)	> 100	1 (≈ 1.3 µM)		40000	IC50 (Streptococcus pneumoniae [17]): 80 nM
CC[C@H]1OC(=O)[C@H](C)[C@@H](O[C@H]2C[C@@](C)(OC)[C@@H](O)[C@H](C)O2)[C@H](C)[C@@H](O[C@@H]2O[C@H](C)C[C@H](N(C)C)[C@H]2O)[C@](C)(O)C[C@@H](C)CN(C)[C@H](C)[C@@H](O)[C@]1(C)O [AZITHROMYCIN]				0.12 (≈ 0.16 µM)				0.78 (≈ 1.04 µM)		24.8							ED50 (Mus musculus [19]): 18.8 mg/kg; IC50 (Streptococcus pneumoniae [20]): 170 nM; IC50 (Streptococcus pneumoniae [21]): > 500000 nM
CC[C@H]1OC(=O)[C@H](C)C(=O)[C@H](C)[C@@H](O[C@@H]2O[C@H](C)C[C@H](N(C)C)[C@H]2O)[C@](C)(OCC=Cc2cnc3ccccc3c2)C[C@@H](C)C(=O)[C@H](C)[C@H]2NC(=O)O[C@@]21C [CETHROMYCIN]	0.05 (≈ 0.0653 µM)	0.25 (≈ 0.326 µM)	0.125 (≈ 0.163 µM)	0.004 (≈ 0.00522 µM)	7.8	2 (≈ 2.61 µM)	0.05 (≈ 0.0653 µM)	0.05 (≈ 0.0653 µM)	0.004 (≈ 0.00522 µM)	9.4	0.004 (≈ 0.00522 µM)	0.25 (≈ 0.326 µM)	> 100	1 (≈ 1.31 µM)		28000	IC50 (Streptococcus pneumoniae [17]): 40 nM
CC[C@H]1OC(=O)[C@H](C)[C@@H](O[C@H]2C[C@@](C)(OC)[C@@H](O)[C@H](C)O2)[C@H](C)[C@@H](O[C@@H]2O[C@H](C)C[C@H](N(C)C)[C@H]2O)[C@](C)(OC)C[C@@H](C)C(=O)[C@H](C)[C@@H](O)[C@]1(C)O [CLARITHROMYCIN]					27.9					16.7							MIC (Staphylococcus aureus [22]): 0.2 µg/mL (≈ 0.267 µM); IC50 (Streptococcus pneumoniae [20]): 90 nM; MIC (Streptococcus pneumoniae [23]): 0.03 µg/mL (≈ 0.0401 µM); IC50 (Streptococcus pneumoniae [21]): > 500000 nM
CC[C@H]1OC(=O)[C@H](C)[C@@H](O[C@H]2C[C@@](C)(OC)[C@@H](O)[C@H](C)O2)[C@H](C)[C@@H](O[C@@H]2O[C@H](C)C[C@H](N(C)C)[C@H]2O)[C@](C)(O)C[C@@H](C)C(=O)[C@H](C)[C@@H](O)[C@]1(C)O [ERYTHROMYCIN]	0.2 (≈ 0.273 µM)	> 128	32 (≈ 43.6 µM)				6.2 (≈ 8.45 µM)		0.06 (≈ 0.0818 µM)		0.06 (≈ 0.0818 µM)	16 (≈ 21.8 µM)	> 100	> 128	120		MIC [18]: 8 µg/mL (≈ 10.9 µM); IC50 (Streptococcus pneumoniae [24]): > 500000 nM
